Screening data as filed in PubChem.
In the library only some 2.1% were active in any assay of this set; here they are far more common.
KLF5 inhibitor: KLF5 expression inhibitors, primary screen, DLD-1 cells, luminescence; DLD-1 KLF5 promoter-luciferase reporter; inhibition, % at 5 µM; hit rate 0.23% among 290,000; AID 1700, 2009;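 active = inhibition above a per-plate limit of that plate's mean compound inhibition plus 3 SD, cut at about 60% in these data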;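 note: 0% = DMSO wells and 100% = LY294002 at 200 µM; higher means less KLF5 promoter-driven luciferase light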
IEC-6 tox: cytotoxicity in IEC-6 intestinal epithelial cells, primary screen, cytotoxicity control for KLF5 inhibitor project, cell-based, luminescence. AID 1825, 2009. IEC-6 cytotoxicity, luminescence viability. inhibition, % at 5 µM. hit rate 0.78% among 290,000; in the data active = inhibition above about 22%;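 note: 0% = plate median of test compound wells and 100% = cytotoxic reference compound wells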
BaF3 tox: parental Ba/F3 cell viability inhibition, counter-screen for JAK2V617F inhibitor project, murine pro-B, CellTiter-Glo luminescence; CellTiter-Glo ATP luminescence; inhibition, % at 5.6 µM; hit rate 1.1% among 220,000; AID 1486, 2009;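 active = inhibition above a per-campaign cutoff, the mean inhibition of all tested compounds plus 3 SD, cut at about 27% in these data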;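 note: 0% = DMSO wells and 100% = JAK Inhibitor I control wells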
MT stabilize HCS: microtubule stabilizers in HeLa cells, primary screen, imaging, high-content imaging; HeLa tubulin immunostaining HCS, 24 h; share of cells brighter than vehicle mean+2SD; % tubulin-high responders, % at 10 µM; hit rate 0.83% among 200,000;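 active = plate Z-score above 3 for both tubulin-high and condensed-nucleus cell shares, with cell loss under 80%, at 10 µM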;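 note: anti alpha tubulin signal scored within the nucleus-defined area of each cell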
Ba/F3 V617F tox: reduced viability of JAK2V617F-dependent Ba/F3 cells, primary screen, JAK2V617F inhibitor project, cell-based, Ba/F3 EpoR-JAK2V617F, luminescence | ATP luminescence | inhibition, % at 5.6 µM | hit rate 1.1% among 220,000 | AID 1446, 2008;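 active = inhibition above the campaign mean plus 3 SD over all tested compounds, cut at about 24% in these data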;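 note: cytokine-independent growth of Ba/F3 cells driven by EpoR plus mutant JAK2; 0% = DMSO-treated cells and 100% = JAK inhibitor I control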
bCat nuc transl: modulators of beta-catenin nuclear translocation, primary screen, imaging, HeLa cells, immunofluorescence, high-content | nuclear translocation activity, % at 5 µM | hit rate 0.3% among 190,000;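 active = nuclear translocation activity above 50% at 5 µM, with a well cell count of 50 or more; inconclusive = wells under 50 cells across six images, flagged as toxic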;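 note: per-cell ratio of nuclear to cytoplasmic median beta-catenin stain intensity; plate controls were DMSO negative control for no effect and GSK-3 inhibitor IX positive control for full effect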
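Signal – beta-catenin immunofluorescence imaging with DAPI · Test system – human HeLa cell line · Dosing – 5 µM primary single dose, 0.1% DMSO, 0.02–20 µM confirmation series · Measure – % activation, nuclear-to-cytoplasmic median beta-catenin signal ratio per cell · Incubation – 24 h compound exposure at 37°C, 5% CO2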
An asterisk follows results filed as active.

What do the screens show for `CN1C=C/C(=C\c2cc[n+](C)c3ccccc23)c2ccccc21`?
KLF5 inhibitor: -6.0; IEC-6 tox: 5.7; BaF3 tox: 50.7*; MT stabilize HCS: 2.4; Ba/F3 V617F tox: 18.7; bCat nuc transl: -5.8

How did CC(=O)Oc1c(C)c(=O)n(C)c2ccccc12 do in these assays?
KLF5 inhibitor: -12.2; IEC-6 tox: 0.0; BaF3 tox: 42.3*; MT stabilize HCS: 2.4; Ba/F3 V617F tox: 66.0*; bCat nuc transl: -5.4

Results for COc1cc2c(c(OC)c1OC)CCc1cnoc1-2 ?
KLF5 inhibitor: -19.1; IEC-6 tox: 0.6; BaF3 tox: -3.8; Ba/F3 V617F tox: -3.1; bCat nuc transl: -0.5

What do the screens show for `CCC(=O)NC(c1ccc(OC)cc1)c1cc(Cl)c2cccnc2c1O` (configuration not stated)?
KLF5 inhibitor: -5.1; IEC-6 tox: 2.2; BaF3 tox: -0.8; MT stabilize HCS: 1.6; Ba/F3 V617F tox: -2.1; bCat nuc transl: -0.2

How did CCN(CC)c1ccc(NC(=O)c2cccc(OC)c2)c(C)c1 do in these assays?
KLF5 inhibitor: 11.8; IEC-6 tox: 7.0; BaF3 tox: 6.3; MT stabilize HCS: 52.7*; Ba/F3 V617F tox: 0.6

Results for O=C(c1ccc(Cl)cc1)c1oc2ccccc2c1CS(=O)c1ccccc1 (configuration not stated) ?
KLF5 inhibitor: -15.2; IEC-6 tox: 14.4; BaF3 tox: 4.4; MT stabilize HCS: 3.1; Ba/F3 V617F tox: 2.1; bCat nuc transl: 1.2

Results for COC(=O)c1ccc2c(c1)C(C)(C)C(/C=C/c1ccccc1O)=[N+]2C ?
KLF5 inhibitor: -39.5; IEC-6 tox: -2.5; BaF3 tox: 14.2; MT stabilize HCS: 53.1*; Ba/F3 V617F tox: 2.8; bCat nuc transl: 1.4

Results for CCC(Oc1ccccc1OC)C(=O)N1CC(=O)Nc2ccccc21 (configuration not stated) ?
KLF5 inhibitor: -8.7; IEC-6 tox: 0.0

Results for O=C(N/N=C/c1cccs1)c1n[nH]c2c1CCCC2 ?
KLF5 inhibitor: -6.0; IEC-6 tox: 8.3; BaF3 tox: 1.6; Ba/F3 V617F tox: 2.2; bCat nuc transl: 0.2

What do the screens show for `CS(=O)(=O)Nc1ccc(S(=O)(=O)N2CCCC2)cc1`?
KLF5 inhibitor: -6.2; IEC-6 tox: 6.7; BaF3 tox: 89.8*; MT stabilize HCS: 3.5; Ba/F3 V617F tox: -0.1; bCat nuc transl: -1.0

Results for CC(=O)Nc1ccc(S(=O)(=O)N2c3ccccc3C(C)=CC2(C)C)cc1 ?
KLF5 inhibitor: 92.5*; IEC-6 tox: 88.2*; BaF3 tox: 63.7*; MT stabilize HCS: 8.6*; Ba/F3 V617F tox: 64.1*; bCat nuc transl: 81.2*

Results for CCC(C)(C)c1ccc(OCCCC[n+]2cccc(C)c2C)c(C(C)(C)CC)c1 ?
KLF5 inhibitor: 40.7; IEC-6 tox: 21.5; BaF3 tox: 99.2*; Ba/F3 V617F tox: 98.5*; bCat nuc transl: 32.3

What do the screens show for `COc1cc2c(cc1OC)CN(C(=S)Nc1ccccc1Cl)CC2`?
KLF5 inhibitor: -3.9; IEC-6 tox: 2.1; BaF3 tox: 6.3; MT stabilize HCS: 1.8; Ba/F3 V617F tox: 2.8; bCat nuc transl: -1.3

How did Cc1onc(-c2ccccc2)c1C(=O)NC(=S)NNC(=O)c1ccc(O)cc1O do in these assays?
KLF5 inhibitor: 55.8; IEC-6 tox: -5.1; BaF3 tox: 71.7*; MT stabilize HCS: 3.1; Ba/F3 V617F tox: 98.2*; bCat nuc transl: 3.8

What do the screens show for `CCCC(c1nnnn1CC1CCCO1)N1CCN(c2cc(Cl)ccc2C)CC1` (configuration not stated)?
KLF5 inhibitor: -6.0; IEC-6 tox: 0.0; BaF3 tox: 30.7*; MT stabilize HCS: 4.0; Ba/F3 V617F tox: -6.0; bCat nuc transl: 0.6

What do the screens show for `C#CC[N+](CC)(CC)CC#Cc1cccc(Cl)c1`?
KLF5 inhibitor: 1.6; IEC-6 tox: 2.8; BaF3 tox: 66.3*; MT stabilize HCS: 1.8; Ba/F3 V617F tox: 73.4*

What do the screens show for `Cc1cccc(C)c1NC(=O)Cn1nnc(-c2ccc(CN3CCC(C)CC3)cc2)n1`?
KLF5 inhibitor: -1.1; IEC-6 tox: 2.8; BaF3 tox: 14.2; MT stabilize HCS: 5.4; Ba/F3 V617F tox: 6.2; bCat nuc transl: 0.5

How did Cc1cccc(-n2cc(CNCCc3nc(C)cc(C)n3)c(-c3cccc(F)c3)n2)c1 do in these assays?
KLF5 inhibitor: -4.4; IEC-6 tox: 1.8; BaF3 tox: 2.1; Ba/F3 V617F tox: 1.4; bCat nuc transl: -0.6

What do the screens show for `S=c1[nH]c(-c2ccccc2)cn1/N=C/c1cccc2ccccc12`?
KLF5 inhibitor: -19.3; IEC-6 tox: -2.4; BaF3 tox: 4.6; MT stabilize HCS: 17.9*; Ba/F3 V617F tox: 5.5; bCat nuc transl: 3.6

What do the screens show for `O=C(NCc1ccc2c(c1)OCO2)c1cc([N+](=O)[O-])ccc1N1CCCCC1`?
KLF5 inhibitor: 48.3; IEC-6 tox: 54.8*; BaF3 tox: 47.7*; MT stabilize HCS: 16.4*; Ba/F3 V617F tox: 62.7*; bCat nuc transl: 106.8*

Results for CCOC(=O)c1cccc(N2C(=O)C3C4C=CC(CC4)C3C2=O)c1 (configuration not stated) ?
KLF5 inhibitor: -20.7; IEC-6 tox: 2.6

What do the screens show for `CCCn1nnnc1NCc1ccc(Cl)cc1Cl`?
KLF5 inhibitor: -24.4; IEC-6 tox: -2.8; BaF3 tox: 5.8; MT stabilize HCS: 0.7; Ba/F3 V617F tox: 3.1; bCat nuc transl: 2.8

How did CCCCn1c(=N)n(CC(O)COc2cccc(C)c2)c2ccccc21 (configuration not stated) do in these assays?
KLF5 inhibitor: 13.5; IEC-6 tox: 6.7; BaF3 tox: 40.5*; MT stabilize HCS: 5.5; Ba/F3 V617F tox: 17.0; bCat nuc transl: -7.6

How did Cc1cccc(CS(=O)(=O)Cc2ccc(C(=O)NC(C)c3ccccc3)o2)c1 (configuration not stated) do in these assays?
KLF5 inhibitor: -0.3; IEC-6 tox: -6.5

How did CCOc1ccc(/C=N/NC(=O)c2[nH]c3ccc(C)cc3c2C)cc1 do in these assays?
KLF5 inhibitor: -9.8; IEC-6 tox: 5.8

How did Cc1ccc(S(=O)(=O)N2CCN(C(=O)CSc3nc4ccccc4c(=O)[nH]3)CC2)c(C)c1 do in these assays?
KLF5 inhibitor: 23.0; IEC-6 tox: -1.2; BaF3 tox: 2.2; MT stabilize HCS: 1.9; Ba/F3 V617F tox: 1.9; bCat nuc transl: -0.4

What do the screens show for `O=[N+]([O-])c1ccc2[nH]c3nc4ccccc4nc3c2c1`?
KLF5 inhibitor: -13.0; IEC-6 tox: 8.9; BaF3 tox: 42.8*; Ba/F3 V617F tox: 36.3*; bCat nuc transl: -1.0

How did N#Cc1ccccc1S(=O)c1ccccc1C(=O)Nc1ccccc1 (configuration not stated) do in these assays?
KLF5 inhibitor: -11.7; IEC-6 tox: 2.4; BaF3 tox: -0.3; MT stabilize HCS: 2.1; Ba/F3 V617F tox: -0.9; bCat nuc transl: 0.1
